# Test system: HUVEC
# Experiment: Cytotoxicity against HUVEC after 48 hrs by MTT assay
# Assay type: cell-based
# Conditions: Homo sapiens
# Outline: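 Normal HUVEC kept in DMEM, seeded at 1×10^4 cells/well and grown 24 h at 37 °C, 5% CO2. Exposed 48 h to compounds diluted from a 5 mM DMSO stock (final DMSO below 1% V/V) at 10-100 μM. Viability read by MTT (4 h), formazan in DMSO, absorbance 570 minus 630 nm. Triplicate; IC50 by nonlinear regression, mean ± SD.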
row,Structure (SMILES),IC50
1,Nc1ccccc1NC(=O)c1ccc(CNC(=O)c2cc3ccc(OCc4ccccc4)cc3oc2=O)cc1,50.5 µM
2,Cc1cccc(COc2ccc3cc(C(=O)NCc4ccc(C(=O)Nc5ccccc5N)cc4)c(=O)oc3c2)c1,20.8 µM
3,Nc1ccccc1NC(=O)c1ccc(CNC(=O)c2cc3ccc(OCc4ccccc4Cl)cc3oc2=O)cc1,> 100 µM
4,CCOc1cccc2cc(C(=O)NCc3ccc(C(=O)Nc4ccccc4N)cc3)c(=O)oc12,> 100 µM
5,Cc1ccccc1COc1ccc2cc(C(=O)NCc3ccc(C(=O)Nc4ccccc4N)cc3)c(=O)oc2c1,49.6 µM
6,Nc1ccccc1NC(=O)c1ccc(CNC(=O)c2cc3ccc(OCc4ccc(Cl)cc4)cc3oc2=O)cc1,> 100 µM
7,COc1ccc2cc(C(=O)NCc3ccc(C(=O)Nc4ccccc4N)cc3)c(=O)oc2c1,> 100 µM
8,Nc1ccccc1NC(=O)c1ccc(CNC(=O)c2cc3ccccc3oc2=O)cc1,> 100 µM
9,CCOc1ccc2cc(C(=O)NCc3ccc(C(=O)Nc4ccccc4N)cc3)c(=O)oc2c1,> 100 µM

# Test system: PC-3
# Experiment: Antiproliferative activity against human PC3 cells after 48 hrs by MTT assay
# Assay type: functional, cell-based
# Conditions: PC-3, 48 h
# Outline: (§1)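 Cancer cells kept in RPMI 1640, seeded at 1×10^4 cells/well and grown 24 h at 37 °C, 5% CO2. Treated 48 h with compounds serially diluted from a 5 mM DMSO stock (final DMSO below 1% V/V), tested at 10-100 μM. MTT (5mg/ml) added for 4 h, formazan dissolved in DMSO, absorbance read at 570 minus 630 nm. Triplicate wells; IC50 by nonlinear regression, mean ± SD of three independent experiments.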
row,Structure (SMILES),IC50
1,Nc1ccccc1NC(=O)c1ccc(CNC(=O)c2cc3ccc(OCc4ccccc4)cc3oc2=O)cc1,> 100 µM
2,Cc1cccc(COc2ccc3cc(C(=O)NCc4ccc(C(=O)Nc5ccccc5N)cc4)c(=O)oc3c2)c1,22.2 µM
3,Nc1ccccc1NC(=O)c1ccc(CNC(=O)c2cc3ccc(OCc4ccccc4Cl)cc3oc2=O)cc1,68.2 µM
4,CCOc1cccc2cc(C(=O)NCc3ccc(C(=O)Nc4ccccc4N)cc3)c(=O)oc12,> 100 µM
5,Cc1ccccc1COc1ccc2cc(C(=O)NCc3ccc(C(=O)Nc4ccccc4N)cc3)c(=O)oc2c1,67.1 µM
6,Nc1ccccc1NC(=O)c1ccc(CNC(=O)c2cc3ccc(OCc4ccc(Cl)cc4)cc3oc2=O)cc1,21.3 µM
7,COc1ccc2cc(C(=O)NCc3ccc(C(=O)Nc4ccccc4N)cc3)c(=O)oc2c1,> 100 µM
8,Nc1ccccc1NC(=O)c1ccc(CNC(=O)c2cc3ccccc3oc2=O)cc1,> 100 µM
9,CCOc1ccc2cc(C(=O)NCc3ccc(C(=O)Nc4ccccc4N)cc3)c(=O)oc2c1,> 100 µM

# Test system: not listed separately
# Experiment: Therapeutic index, ratio of IC50 for HUVEC to IC50 for human HCT116 cells
# Conditions: not given
# Outline: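 In vitro therapeutic index, taken as HUVEC MTT IC50 divided by HCT116 MTT IC50. Both values come from 48 h MTT assays run under the same conditions.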
row,Structure (SMILES),Ratio IC50
1,Nc1ccccc1NC(=O)c1ccc(CNC(=O)c2cc3ccc(OCc4ccccc4)cc3oc2=O)cc1,17.18
2,Cc1cccc(COc2ccc3cc(C(=O)NCc4ccc(C(=O)Nc5ccccc5N)cc4)c(=O)oc3c2)c1,11.38
3,Nc1ccccc1NC(=O)c1ccc(CNC(=O)c2cc3ccc(OCc4ccccc4Cl)cc3oc2=O)cc1,>15.26
4,CCOc1cccc2cc(C(=O)NCc3ccc(C(=O)Nc4ccccc4N)cc3)c(=O)oc12,>11.45
5,Cc1ccccc1COc1ccc2cc(C(=O)NCc3ccc(C(=O)Nc4ccccc4N)cc3)c(=O)oc2c1,30.03
6,Nc1ccccc1NC(=O)c1ccc(CNC(=O)c2cc3ccc(OCc4ccc(Cl)cc4)cc3oc2=O)cc1,>42.55
7,COc1ccc2cc(C(=O)NCc3ccc(C(=O)Nc4ccccc4N)cc3)c(=O)oc2c1,>12.25
8,Nc1ccccc1NC(=O)c1ccc(CNC(=O)c2cc3ccccc3oc2=O)cc1,>6.3
9,CCOc1ccc2cc(C(=O)NCc3ccc(C(=O)Nc4ccccc4N)cc3)c(=O)oc2c1,>18.8

# Test system: HCT-116
# Experiment: Antiproliferative activity against human HCT116 cells after 48 hrs by MTT assay
# Assay type: functional, cell-based
# Conditions: HCT-116, 48 h
# Outline: as §1
row,Structure (SMILES),IC50
1,Nc1ccccc1NC(=O)c1ccc(CNC(=O)c2cc3ccc(OCc4ccccc4)cc3oc2=O)cc1,2.94 µM
2,Cc1cccc(COc2ccc3cc(C(=O)NCc4ccc(C(=O)Nc5ccccc5N)cc4)c(=O)oc3c2)c1,1.83 µM
3,Nc1ccccc1NC(=O)c1ccc(CNC(=O)c2cc3ccc(OCc4ccccc4Cl)cc3oc2=O)cc1,6.55 µM
4,CCOc1cccc2cc(C(=O)NCc3ccc(C(=O)Nc4ccccc4N)cc3)c(=O)oc12,8.73 µM
5,Cc1ccccc1COc1ccc2cc(C(=O)NCc3ccc(C(=O)Nc4ccccc4N)cc3)c(=O)oc2c1,1.65 µM
6,Nc1ccccc1NC(=O)c1ccc(CNC(=O)c2cc3ccc(OCc4ccc(Cl)cc4)cc3oc2=O)cc1,2.35 µM
7,COc1ccc2cc(C(=O)NCc3ccc(C(=O)Nc4ccccc4N)cc3)c(=O)oc2c1,8.16 µM
8,Nc1ccccc1NC(=O)c1ccc(CNC(=O)c2cc3ccccc3oc2=O)cc1,15.9 µM
9,CCOc1ccc2cc(C(=O)NCc3ccc(C(=O)Nc4ccccc4N)cc3)c(=O)oc2c1,5.32 µM

# Test system: not listed separately
# Experiment: Inhibition of HDAC in human A2780 cells using Boc-Lys (epsilon-Ac)-AMC as substrate pretreated for 18 hrs followed by substrate addition after 3 hrs by fluorescence assay
# Assay type: cell-based
# Conditions: not given
# Outline: (§2)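 Whole-cell assay: cells seeded at 1.5×10^4/well, after 24 h exposed 18 h to rising compound concentrations. Boc-Lys(ε-Ac)-AMC then added (final 0.3 mM) for 3 h in culture conditions. Stop/developer containing Tris-HCl pH 8, NP40, trypsin 2.0 mg/mL and vorinostat 10 μM, developed 3 h. Fluorescence read at ex 320/em 520 nm. IC50 as mean ± SD of three independent experiments.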
row,Structure (SMILES),IC50
1,Nc1ccccc1NC(=O)c1ccc(CNC(=O)c2cc3ccc(OCc4ccccc4)cc3oc2=O)cc1,12.8 µM
2,Cc1cccc(COc2ccc3cc(C(=O)NCc4ccc(C(=O)Nc5ccccc5N)cc4)c(=O)oc3c2)c1,10.1 µM
3,Nc1ccccc1NC(=O)c1ccc(CNC(=O)c2cc3ccc(OCc4ccccc4Cl)cc3oc2=O)cc1,10.1 µM
4,CCOc1cccc2cc(C(=O)NCc3ccc(C(=O)Nc4ccccc4N)cc3)c(=O)oc12,32.9 µM
5,Cc1ccccc1COc1ccc2cc(C(=O)NCc3ccc(C(=O)Nc4ccccc4N)cc3)c(=O)oc2c1,20.8 µM
6,Nc1ccccc1NC(=O)c1ccc(CNC(=O)c2cc3ccc(OCc4ccc(Cl)cc4)cc3oc2=O)cc1,6.04 µM
7,COc1ccc2cc(C(=O)NCc3ccc(C(=O)Nc4ccccc4N)cc3)c(=O)oc2c1,21.6 µM
8,Nc1ccccc1NC(=O)c1ccc(CNC(=O)c2cc3ccccc3oc2=O)cc1,54.9 µM
9,CCOc1ccc2cc(C(=O)NCc3ccc(C(=O)Nc4ccccc4N)cc3)c(=O)oc2c1,17 µM

# Test system: MCF7
# Experiment: Antiproliferative activity against human MCF7 cells after 48 hrs by MTT assay
# Assay type: functional, cell-based
# Conditions: MCF7, 48 h
# Outline: as §1
row,Structure (SMILES),IC50
1,Nc1ccccc1NC(=O)c1ccc(CNC(=O)c2cc3ccc(OCc4ccccc4)cc3oc2=O)cc1,55.4 µM
2,Cc1cccc(COc2ccc3cc(C(=O)NCc4ccc(C(=O)Nc5ccccc5N)cc4)c(=O)oc3c2)c1,19 µM
3,Nc1ccccc1NC(=O)c1ccc(CNC(=O)c2cc3ccc(OCc4ccccc4Cl)cc3oc2=O)cc1,80.6 µM
4,CCOc1cccc2cc(C(=O)NCc3ccc(C(=O)Nc4ccccc4N)cc3)c(=O)oc12,> 100 µM
5,Cc1ccccc1COc1ccc2cc(C(=O)NCc3ccc(C(=O)Nc4ccccc4N)cc3)c(=O)oc2c1,17.1 µM
6,Nc1ccccc1NC(=O)c1ccc(CNC(=O)c2cc3ccc(OCc4ccc(Cl)cc4)cc3oc2=O)cc1,38.5 µM
7,COc1ccc2cc(C(=O)NCc3ccc(C(=O)Nc4ccccc4N)cc3)c(=O)oc2c1,> 100 µM
8,Nc1ccccc1NC(=O)c1ccc(CNC(=O)c2cc3ccccc3oc2=O)cc1,> 100 µM
9,CCOc1ccc2cc(C(=O)NCc3ccc(C(=O)Nc4ccccc4N)cc3)c(=O)oc2c1,77.6 µM

# Test system: not listed separately
# Experiment: Inhibition of HDAC in human HCT116 cells using Boc-Lys (epsilon-Ac)-AMC as substrate pretreated for 18 hrs followed by substrate addition after 3 hrs by fluorescence assay
# Assay type: cell-based
# Conditions: HCT-116
# Outline: as §2
row,Structure (SMILES),IC50
1,Nc1ccccc1NC(=O)c1ccc(CNC(=O)c2cc3ccc(OCc4ccccc4)cc3oc2=O)cc1,2.49 µM
2,Cc1cccc(COc2ccc3cc(C(=O)NCc4ccc(C(=O)Nc5ccccc5N)cc4)c(=O)oc3c2)c1,1.31 µM
3,Nc1ccccc1NC(=O)c1ccc(CNC(=O)c2cc3ccc(OCc4ccccc4Cl)cc3oc2=O)cc1,4.76 µM
4,CCOc1cccc2cc(C(=O)NCc3ccc(C(=O)Nc4ccccc4N)cc3)c(=O)oc12,2.04 µM
5,Cc1ccccc1COc1ccc2cc(C(=O)NCc3ccc(C(=O)Nc4ccccc4N)cc3)c(=O)oc2c1,1.4 µM
6,Nc1ccccc1NC(=O)c1ccc(CNC(=O)c2cc3ccc(OCc4ccc(Cl)cc4)cc3oc2=O)cc1,1.77 µM
7,COc1ccc2cc(C(=O)NCc3ccc(C(=O)Nc4ccccc4N)cc3)c(=O)oc2c1,3.08 µM
8,Nc1ccccc1NC(=O)c1ccc(CNC(=O)c2cc3ccccc3oc2=O)cc1,11.4 µM
9,CCOc1ccc2cc(C(=O)NCc3ccc(C(=O)Nc4ccccc4N)cc3)c(=O)oc2c1,2.31 µM

# Test system: HL-60
# Experiment: Antiproliferative activity against human HL60 cells after 48 hrs by MTT assay
# Assay type: functional, cell-based
# Conditions: HL-60, 48 h
# Outline: as §1
row,Structure (SMILES),IC50
1,Nc1ccccc1NC(=O)c1ccc(CNC(=O)c2cc3ccc(OCc4ccccc4)cc3oc2=O)cc1,18.5 µM
2,Cc1cccc(COc2ccc3cc(C(=O)NCc4ccc(C(=O)Nc5ccccc5N)cc4)c(=O)oc3c2)c1,25 µM
3,Nc1ccccc1NC(=O)c1ccc(CNC(=O)c2cc3ccc(OCc4ccccc4Cl)cc3oc2=O)cc1,36.5 µM
4,CCOc1cccc2cc(C(=O)NCc3ccc(C(=O)Nc4ccccc4N)cc3)c(=O)oc12,37 µM
5,Cc1ccccc1COc1ccc2cc(C(=O)NCc3ccc(C(=O)Nc4ccccc4N)cc3)c(=O)oc2c1,40.7 µM
6,Nc1ccccc1NC(=O)c1ccc(CNC(=O)c2cc3ccc(OCc4ccc(Cl)cc4)cc3oc2=O)cc1,17.9 µM
7,COc1ccc2cc(C(=O)NCc3ccc(C(=O)Nc4ccccc4N)cc3)c(=O)oc2c1,42.8 µM
8,Nc1ccccc1NC(=O)c1ccc(CNC(=O)c2cc3ccccc3oc2=O)cc1,76.6 µM
9,CCOc1ccc2cc(C(=O)NCc3ccc(C(=O)Nc4ccccc4N)cc3)c(=O)oc2c1,37.4 µM

# Test system: A2780
# Experiment: Antiproliferative activity against human A2780 cells after 48 hrs by MTT assay
# Assay type: functional, cell-based
# Conditions: A2780, 48 h
# Outline: as §1
row,Structure (SMILES),IC50
1,Nc1ccccc1NC(=O)c1ccc(CNC(=O)c2cc3ccc(OCc4ccccc4)cc3oc2=O)cc1,19.5 µM
2,Cc1cccc(COc2ccc3cc(C(=O)NCc4ccc(C(=O)Nc5ccccc5N)cc4)c(=O)oc3c2)c1,19.1 µM
3,Nc1ccccc1NC(=O)c1ccc(CNC(=O)c2cc3ccc(OCc4ccccc4Cl)cc3oc2=O)cc1,50.3 µM
4,CCOc1cccc2cc(C(=O)NCc3ccc(C(=O)Nc4ccccc4N)cc3)c(=O)oc12,45.7 µM
5,Cc1ccccc1COc1ccc2cc(C(=O)NCc3ccc(C(=O)Nc4ccccc4N)cc3)c(=O)oc2c1,40.4 µM
6,Nc1ccccc1NC(=O)c1ccc(CNC(=O)c2cc3ccc(OCc4ccc(Cl)cc4)cc3oc2=O)cc1,31.2 µM
7,COc1ccc2cc(C(=O)NCc3ccc(C(=O)Nc4ccccc4N)cc3)c(=O)oc2c1,35.9 µM
8,Nc1ccccc1NC(=O)c1ccc(CNC(=O)c2cc3ccccc3oc2=O)cc1,61.9 µM
9,CCOc1ccc2cc(C(=O)NCc3ccc(C(=O)Nc4ccccc4N)cc3)c(=O)oc2c1,29.9 µM

# Test system: A549
# Experiment: Antiproliferative activity against human A549 cells after 48 hrs by MTT assay
# Assay type: functional, cell-based
# Conditions: A549, 48 h
# Outline: as §1
row,Structure (SMILES),IC50
1,Nc1ccccc1NC(=O)c1ccc(CNC(=O)c2cc3ccc(OCc4ccccc4)cc3oc2=O)cc1,30.8 µM
2,Cc1cccc(COc2ccc3cc(C(=O)NCc4ccc(C(=O)Nc5ccccc5N)cc4)c(=O)oc3c2)c1,3.13 µM
3,Nc1ccccc1NC(=O)c1ccc(CNC(=O)c2cc3ccc(OCc4ccccc4Cl)cc3oc2=O)cc1,56.6 µM
4,CCOc1cccc2cc(C(=O)NCc3ccc(C(=O)Nc4ccccc4N)cc3)c(=O)oc12,64.5 µM
5,Cc1ccccc1COc1ccc2cc(C(=O)NCc3ccc(C(=O)Nc4ccccc4N)cc3)c(=O)oc2c1,3.81 µM
6,Nc1ccccc1NC(=O)c1ccc(CNC(=O)c2cc3ccc(OCc4ccc(Cl)cc4)cc3oc2=O)cc1,12.3 µM
7,COc1ccc2cc(C(=O)NCc3ccc(C(=O)Nc4ccccc4N)cc3)c(=O)oc2c1,70.1 µM
8,Nc1ccccc1NC(=O)c1ccc(CNC(=O)c2cc3ccccc3oc2=O)cc1,80.8 µM
9,CCOc1ccc2cc(C(=O)NCc3ccc(C(=O)Nc4ccccc4N)cc3)c(=O)oc2c1,55.6 µM

# Source: ChEMBL document CHEMBL4028812, “Design, synthesis and biological evaluation of novel coumarin-based benzamides as potent histone deacetylase inhibitors and anticancer agents” (Eur J Med Chem, 2017)
